Experiment [1] deals with Escherichia coli. Put plainly: Minimum inhibitory concentration of compound against Escherichia coli. The experiment is classed as functional. Summed up: (§1)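 Broth microdilution in Mueller Hinton broth for Gram-negatives, 2-fold series 0.015–1000 µg/mL, inoculum about 5 × 10^5 CFU/mL. Incubated overnight at 35 °C; MIC = lowest well with no visible growth. Some tests included polymyxin B nonapeptide at a level with no antibacterial activity of its own, compared with PMBN-free controls.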

Experiment [2] relates to Escherichia coli. Put plainly: Minimum inhibitory concentration of compound against Escherichia coli KL-16 strain. The experiment is classed as functional. The essentials: as §1
For experiment [3], the system named is Escherichia coli. Kind of experiment: Minimum inhibitory concentration of compound against KL-16 Escherichia coli strain. The experiment is classed as functional. The essentials: as §1
The subject of experiment [4] is Staphylococcus epidermidis. Put plainly: Minimum inhibitory concentration of compound against OC2603 Staphylococcus epidermidis strain. The experiment is classed as functional. Summed up:
(§2)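 Broth microdilution in Luria broth for Gram-positives, 2-fold series 0.015–1000 µg/mL, inoculum about 5 × 10^5 CFU/mL. Incubated overnight at 35 °C; MIC = lowest well concentration with no visible growth.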

The subject of experiment [5] is Staphylococcus aureus. Kind of experiment: Minimum inhibitory concentration of compound against OC6538 Staphylococcus aureus strain. The experiment is classed as functional. The essentials:
as §2

The subject of experiment [6] is DNA gyrase (Escherichia coli). Put plainly: Inhibition of cleavable complex ability of DNA gyrase in Escherichia coli.

Converted amounts (≈) assume the structure as drawn. Peptide text beside a SMILES is read from it.

As to `CC(C)C[C@@H]1NC(=O)[C@@H](Cc2ccccc2)NC(=O)[C@H](CCN)NC(=O)[C@@H](NC(=O)[C@H](CCN)NC(=O)[C@@H](N)[C@@H](C)O)CCNC(=O)[C@H]([C@@H](C)O)NC(=O)[C@H](CCN)NC(=O)[C@H](CCN)NC1=O` (HELM PEPTIDE1{T.[Dab].[Dab].[Dab].[dF].L.[Dab].[Dab].T}$PEPTIDE1,PEPTIDE1,3:R3-9:R2$$$V2.0), the MIC in experiment [1] is 500 µg/mL (≈ 519 µM); in experiment [2], over 500 µg/mL.

Take `CC(c1ccc(N2CCN(c3ccccc3)CC2)cc1)N(O)C(=O)c1ccccc1-c1ccccc1C(=O)O` (stereo not drawn): the MIC in experiment [1] was over 1000 µg/mL; in experiment [3], over 1000 µg/mL; in experiment [4] it was 500 µg/mL (≈ 959 µM); in experiment [5] it was 500 µg/mL (≈ 959 µM).

For the molecule `CC(c1ccc2oc(-c3ccccc3)cc2c1)N(O)C(=O)c1ccccc1-c1ccccc1C(=O)O` (stereo not drawn), the MIC in experiment [1] is over 1000 µg/mL; in experiment [3] it was over 1000 µg/mL; in experiment [4], 15.6 µg/mL (≈ 32.7 µM); in experiment [5], 15.6 µg/mL (≈ 32.7 µM). Also, in experiment [6], the CC50 was 62.5 µg/mL (≈ 131 µM).

As for `COc1cc(C(C)N(O)C(=O)c2ccccc2-c2ccccc2C(=O)O)cc(OC)c1OC` (stereo not drawn), the MIC was over 1000 µg/mL in experiment [1], over 1000 µg/mL in experiment [3], 1000 µg/mL (≈ 2210 µM) in experiment [4] and 1000 µg/mL (≈ 2210 µM) in experiment [5].

As to `CC(c1ccc2c(c1)Nc1ccccc1S2)N(O)C(=O)c1ccccc1-c1ccccc1C(=O)O` (stereo not drawn), the minimum inhibitory concentration (MIC) in experiment [1] was over 1000 µg/mL; in experiment [3] it was over 1000 µg/mL; in experiment [4], 62.5 µg/mL (≈ 130 µM); in experiment [5], 62.5 µg/mL (≈ 130 µM). This molecule displayed a CC50 in experiment [6] of 750 µg/mL (≈ 1550 µM).

Regarding `CC(c1ccc2c(ccc3ccccc32)c1)N(O)C(=O)c1ccccc1-c1ccccc1C(=O)O` (stereo not drawn), the MIC in experiment [1] was 31.2 µg/mL (≈ 67.6 µM); in experiment [3], over 1000 µg/mL; in experiment [4] it was 31.2 µg/mL (≈ 67.7 µM); in experiment [5], 31.2 µg/mL (≈ 67.7 µM). For the same molecule, the CC50 in experiment [6] was 97.7 µg/mL (≈ 212 µM).

For the molecule `CC(c1ccccc1)N(O)C(=O)c1ccccc1-c1ccccc1C(=O)O` (stereo not drawn), the MIC is 1000 µg/mL (≈ 2770 µM) in experiment [1], over 1000 µg/mL in experiment [3], 1000 µg/mL (≈ 2770 µM) in experiment [4] and 1000 µg/mL (≈ 2770 µM) in experiment [5].

For the molecule `CCn1cc(C(=O)O)c(=O)c2ccc(C)nc21` [NALIDIXIC ACID], the MIC in experiment [1] stood at 1 µg/mL (≈ 4.31 µM); in experiment [3], 8 µg/mL (≈ 34.4 µM); in experiment [4], 250 µg/mL (≈ 1080 µM); in experiment [5], 500 µg/mL (≈ 2150 µM).

As a reminder, the MIC is the smallest concentration in the dilution series that meets the test's criterion for growth inhibition. Higher therefore signals a need for much substance.

The values above are taken from ChEMBL document CHEMBL1130179, “DNA gyrase inhibitory and antimicrobial activities of some diphenic acid monohydroxamides” (J Med Chem, 1997).
